Measurements collected from several papers.
Protocols differ between the studies behind these lines.
MAOB: Amine oxidase [flavin-containing] B (MAOB, Homo sapiens, UniProt P27338)
CA9: Carbonic anhydrase 9 (CA9, Homo sapiens, UniProt Q16790)
PKN1: Serine/threonine-protein kinase N1 (PKN1, Homo sapiens, UniProt Q16512)
PADI4: Protein-arginine deiminase type-4 (PADI4, Homo sapiens, UniProt Q9UM07)
HRH1: Histamine H1 receptor (HRH1, Homo sapiens, UniProt P35367)

| Compound | target | test | test system | setting | endpoint | value |
| --- | --- | --- | --- | --- | --- | --- |
| CCOc1ccc(C(=O)Nc2ccc([N+](=O)[O-])cc2C(F)(F)F)cc1OCC | MAOB | enzyme activity, inhibitor | – | 1 µM, 20 min | inhibition | 62% |
| Cc1ccc(-c2nn(-c3ccccc3)cc2C2c3sc(=O)[nH]c3SC3C(=O)N(c4ccccc4)C(=O)C32)cc1 (stereo not drawn) | CA9 | enzyme activity, inhibitor | – | 0.1 µM | inhibition | 39% |
| O=C(Nc1ccc(Br)cc1)c1cc2ccccc2cc1O | MAOB | enzyme activity, inhibitor | – | 1 µM, 20 min | inhibition | 72% |
| S=C(NCc1ccc2c(c1)OCO2)N1CCN(c2ncnc3c2oc2ccccc23)CC1 | PKN1 | enzyme activity, inhibitor | – | 1 µM | activity vs control | 98% |
| N#CC1CSc2[nH]c(=O)sc2C1c1cn(-c2ccccc2)nc1-c1ccc(Br)cc1 (stereo not drawn) | CA9 | enzyme activity, inhibitor | – | 1 µM | inhibition | 74.5% |
| N=C(CF)NCCC[C@H](NC(=O)c1ccccc1)c1nn[nH]n1 | PADI4 | enzyme activity, inhibitor | – | – | kinact/KI | 67.5 M⁻¹ s⁻¹ |
| CN(C)CCOC1c2ccccc2CCc2ccccc21 | HRH1 | binding | – | – | koff | 0.00215 s⁻¹ |
| CN(C)CCOc1ccc(-c2nc(-c3ccncc3)c(-c3ccc4c(c3)CC/C4=N\O)[nH]2)cc1 | PKN1 | enzyme activity, inhibitor | – | 1 µM | activity vs control | 95% |
| CC1=C(C(=O)Nc2ccc([N+](=O)[O-])cc2Cl)Cc2ccccc21 | MAOB | enzyme activity, inhibitor | – | 1 µM, 20 min | inhibition | 44% |
| Cc1cc(F)ccc1-c1nc(NCCN=C(N)NC#N)nc2c1ccc(=O)n2-c1c(F)cccc1F | PKN1 | enzyme activity, inhibitor | – | 1 µM | activity vs control | 90% |
| CN1CCN(C2c3ccccc3C=Cc3ccccc32)CC1 | HRH1 | binding | – | – | kon | 117000 M⁻¹ s⁻¹ |
| CNC(=O)c1cccc2cc(Oc3ccnc4cc(OCC5(N)CC5)c(OC)cc34)ccc12 | PKN1 | enzyme activity, inhibitor | – | 1 µM | activity vs control | 92% |
| CN1CCC(=C(c2ccccc2)c2ccccc2)CC1 | HRH1 | binding | – | – | kon | 2e+06 M⁻¹ s⁻¹ |
| O=C(Nc1ccc(OC(F)(F)F)cc1)c1ccccc1 | MAOB | enzyme activity, inhibitor | – | 1 µM, 20 min | inhibition | 29% |
| O=C1NC(=S)C(=Cc2cn(-c3ccccc3)nc2-c2ccc(Br)cc2)S1 | CA9 | enzyme activity, inhibitor | – | 10 nM | inhibition | 12% |
| C=CC(=O)Nc1cc(N2CCN(CC)CC2)ccc1Nc1cc(N(C)C(=O)Nc2c(Cl)c(OC)cc(OC)c2Cl)ncn1 | PKN1 | enzyme activity, inhibitor | – | 1 µM | activity vs control | 103% |
| CN(C)CCOC1c2ccccc2C=Cc2ccccc21 | HRH1 | binding | – | – | koff | 0.00015 s⁻¹ |
| CC(C)(O)[C@H]1CC[C@H](Nc2ccc3ncc(-c4cccc(C(F)(F)F)c4)n3n2)CC1 | Receptor-interacting serine/threonine-protein kinase 3 (RIPK3, Homo sapiens, UniProt Q9Y572) | enzyme activity, inhibitor | – | 1 µM | remaining activity | 80.6% |

| Compound | target | test | test system | setting | endpoint | value |
| --- | --- | --- | --- | --- | --- | --- |
| N=C(CCl)NCCC[C@H](NC(=O)c1ccccc1)c1nn[nH]n1 | PADI4 | enzyme activity, inhibitor | – | – | kinact/KI | 287 M⁻¹ s⁻¹ |
| C=CC(=O)Nc1cccc(Oc2nc(Nc3ccc(N4CCN(C)CC4)cc3OC)ncc2Cl)c1 | PKN1 | enzyme activity, inhibitor | – | 1 µM | activity vs control | 84% |
| CN1CCC(=C2c3ccccc3CCc3ccccc32)CC1 | HRH1 | binding | – | – | kon | 1.33e+06 M⁻¹ s⁻¹ |
| O=[N+]([O-])c1ccc(O[C@H]2O[C@H](CO)[C@@H](O)[C@H](O)[C@@H]2O)cc1 | Beta-mannosidase (Bacteroides thetaiotaomicron, UniProt Q8AAK6) | enzyme activity, substrate, absorbance | – | pH 5.6 | Km | 390 µM |
| N=C(N)NCCC[C@H](NC(=O)[C@H](CC(=O)O)NC(=O)[C@H](Cc1c[nH]c2ccccc12)NC(=O)[C@H](CCCNC(=N)N)NC(=O)[C@@H](N)Cc1ccccc1)C(=O)N[C@@H](Cc1ccccc1)C(=O)NCC(=O)O | Melanocortin receptor 5 (Mus musculus, UniProt P41149) | cAMP, agonist | HEK293 | – | Emax | 90% |
| O=C(Nc1ccccn1)c1ccc(Cl)cc1 | MAOB | enzyme activity, inhibitor | – | 1 µM, 20 min | inhibition | 11% |
| CCOC(=O)C1CSc2[nH]c(=O)sc2C1c1cn(-c2ccccc2)nc1-c1ccccc1 (stereo not drawn) | CA9 | enzyme activity, inhibitor | – | 10 nM | inhibition | 15.6% |
| N#Cc1cnc(Nc2cc(NC[C@H]3CNCCO3)c(C(F)(F)F)cn2)cn1 | PKN1 | enzyme activity, inhibitor | – | 1 µM | activity vs control | 86% |
| Cc1cc([N+](=O)[O-])ccc1NC(=O)c1ccccc1 | MAOB | enzyme activity, inhibitor | – | 1 µM, 20 min | inhibition | 7% |
| N=C(CCl)NCCC[C@H](NC(=O)c1ccc(-c2ccccc2)cc1)c1nn[nH]n1 | PADI4 | enzyme activity, inhibitor | – | – | kinact/KI | 398 M⁻¹ s⁻¹ |
| COc1cc([N+](=O)[O-])ccc1NC(=O)c1ccccc1O | MAOB | enzyme activity, inhibitor | – | 1 µM, 20 min | inhibition | 7% |
| Cc1cccnc1C(=O)Nc1ccc(N2C(=O)c3ccccc3C2=O)c(Cl)c1 | Metabotropic glutamate receptor 1 (GRM1, Homo sapiens, UniProt Q13255) | calcium signal, positive allosteric modulator | T-REx-293 | – | Emax | 91% |
| CCOC(=O)C1CSc2[nH]c(=O)sc2C1c1cn(-c2ccccc2)nc1-c1ccc(OC)cc1 (stereo not drawn) | CA9 | enzyme activity, inhibitor | – | 10 µM | inhibition | 84.9% |
| O=C(c1ccc(Cl)cc1)N(Cc1ccccc1)C1CCCCC1 | Endothelin receptor type B (EDNRB, Homo sapiens, UniProt P24530) | cell-free assay | – | 10 µM | inhibition | 3.4% |
| Cc1ccc(C(=O)Nc2ccc([N+](=O)[O-])cc2C(F)(F)F)cc1 | MAOB | enzyme activity, inhibitor | – | 1 µM, 20 min | inhibition | 69% |
| CC(C)(C)n1nnc([C@H](CCCNC(=N)CCl)NC(=O)c2ccc(-c3ccccc3)cc2)n1 | PADI4 | enzyme activity, inhibitor | – | – | kinact/KI | 102 M⁻¹ s⁻¹ |
| CO[C@H]1C[C@@H]2CC[C@@H](C)[C@@](O)(O2)C(=O)C(=O)N2CCCC[C@H]2C(=O)O[C@H]([C@H](C)C[C@@H]2CC[C@@H](OP(C)(C)=O)[C@H](OC)C2)CC(=O)[C@H](C)/C=C(\C)[C@@H](O)[C@@H](OC)C(=O)[C@H](C)C[C@H](C)/C=C/C=C/C=C/1C | PKN1 | enzyme activity, inhibitor | – | 1 µM | activity vs control | 104% |
| CCOC(=O)C1CSc2[nH]c(=O)sc2C1c1cn(-c2ccccc2)nc1-c1ccc(Cl)cc1 (stereo not drawn) | CA9 | enzyme activity, inhibitor | – | 1 µM | inhibition | 70.1% |
